Laboratory results published in ChEMBL document CHEMBL3774312, “5-Substituted 3-isopropyl-7-[4-(2-pyridyl)benzyl]amino-1(2)H-pyrazolo[4,3-d]pyrimidines with anti-proliferative activity as potent and selective inhibitors of cyclin-dependent kinases” (Eur J Med Chem, 2016).
Active and inactive are the calls of the source. The rule behind the calls is not given here.

Legend:
[1] = target: Cyclin-dependent kinase 2/cyclin E1 (Homo sapiens, UniProt P24941); assay: Inhibition of CDK2/Cyclin E (unknown origin) expressed in sf9 cells using histone H1 as substrate in presence of [gamma33P]-ATP; format: cell-based
[2] = (§1) Cytotoxicity against human HCT116 cells assessed as reduction in cell viability after 72 hrs by calcein AM staining based fluorescence assay; format: functional; settings: HCT-116, 72 h
Procedure, shortened: (§2)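 Cells were grown in DMEM with 10% FBS, penicillin and streptomycin at 37 °C in 5% CO2. Three doses were tested in triplicate for 72 h. Live cells were read by Calcein AM fluorescence at 485/538 nm.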

[3] = Cytotoxicity against human G361 cells assessed as reduction in cell viability after 72 hrs by calcein AM staining based fluorescence assay; format: functional; settings: G-361, 72 h
Procedure, shortened: (§3)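 Cells were grown in DMEM with 10% FBS, penicillin and streptomycin at 37 °C in 5% CO2. Three doses were tested in triplicate for 72 h.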

[4] = test system: MCF7; assay: Cytotoxicity against human MCF7 cells assessed as reduction in cell viability after 72 hrs by calcein AM staining based fluorescence assay; format: functional; settings: for IC50: MCF7, 72 h; procedure, shortened: as §3
[5] = test system: K562; assay: Cytotoxicity against human K562 cells assessed as reduction in cell viability after 72 hrs by calcein AM staining based fluorescence assay; format: functional; settings: K562, 72 h; procedure, shortened: as §3
[6] = target: Cyclin-dependent kinase 5 (Homo sapiens, UniProt Q00535); assay: Inhibition of CDK5 (unknown origin) using histone H1 as substrate in presence of [gamma33P]-ATP
[7] = test system: MCF7; assay: Cell cycle arrest in BrdU pulse-labelled human MCF7 cells assessed as accumulation at late G2/M phase at 8 to 250 nM after 24 hrs by propidium iodide staining based flow cytometry; format: functional
[8] = test system: HCT-116; assay: as §1; format: functional; procedure, shortened: as §2
[9] = test system: MCF7; assay: Cell cycle arrest in BrdU pulse-labelled human MCF7 cells assessed as accumulation at subG1 phase at 8 to 250 nM after 24 hrs by propidium iodide staining based flow cytometry; format: functional
[10] = test system: MCF7; assay: Cell cycle arrest in BrdU pulse-labelled human MCF7 cells assessed as decrease in cells at S phase at 8 to 250 nM after 24 hrs by propidium iodide staining based flow cytometry; format: functional
[11] = test system: MCF7; assay: Cell cycle arrest in BrdU pulse-labelled human MCF7 cells assessed as accumulation at late S phase at 8 to 250 nM after 24 hrs by propidium iodide staining based flow cytometry; format: functional
[12] = test system: G-361; assay: Induction of apoptosis in human G361 cells assessed as caspase3 activation using Ac-DEVD-AMC as substrate at IC50 preincubated for 24 hrs followed by substrate addition measured after 3 hrs by fluorescence assay; format: functional, cell-based
[13] = test system: G-361; assay: Induction of apoptosis in human G361 cells assessed as caspase7 activation using Ac-DEVD-AMC as substrate at 5 times IC50 preincubated for 24 hrs followed by substrate addition measured after 3 hrs by fluorescence assay; format: functional, cell-based
[14] = target: Cyclin-dependent kinase 2 (Homo sapiens) (UniProt P24941); assay: Inhibition of CDK2 in human G361 cells assessed as reduction in phosphorylation of RNA polymerase 2 at C-terminus at 1 uM incubated for 0.5 to 24 hrs by immunoblotting analysis; format: cell-based; settings: G-361
Procedure, shortened: (§4)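 Treated G361 cells were lysed in Laemmli buffer, run on SDS-PAGE and blotted to nitrocellulose. Blots were probed overnight with antibodies to RNA polymerase II phosphorylated at S5 and S2, and to total RNA polymerase II (ARNA-3). Peroxidase secondaries were then applied and signal was detected by ECL with a CCD camera.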

[15] = test system: G-361; assay: Induction of apoptosis in human G361 cells assessed as caspase7 activation using Ac-DEVD-AMC as substrate at IC50 preincubated for 24 hrs followed by substrate addition measured after 3 hrs by fluorescence assay; format: functional, cell-based
[16] = test system: G-361; assay: Induction of apoptosis in human G361 cells assessed as caspase3 activation using Ac-DEVD-AMC as substrate at 5 times IC50 preincubated for 24 hrs followed by substrate addition measured after 3 hrs by fluorescence assay; format: functional, cell-based
[17] = target: Cyclin-dependent kinase 2 (Homo sapiens) (UniProt P24941); assay: Inhibition of CDK2 in human G361 cells assessed as reduction in phosphorylation of RNA polymerase 2 at C-terminus at 2.4 to 24 uM incubated for 24 hrs by immunoblotting analysis; format: cell-based; settings: G-361; procedure, shortened: as §4
[18] = target: Cyclin-dependent kinase 2 (Homo sapiens) (UniProt P24941); assay: Inhibition of CDK2 in human G361 cells assessed as reduction in phosphorylation of RNA polymerase 2 at C-terminus at 0.75 uM incubated for 0.5 to 24 hrs by immunoblotting analysis; format: cell-based; settings: G-361; procedure, shortened: as §4
[19] = target: Cyclin-dependent kinase 2 (Homo sapiens) (UniProt P24941); assay: Inhibition of CDK2 in human G361 cells assessed as reduction in phosphorylation of RNA polymerase 2 at C-terminus at 0.075 to 0.75 uM incubated for 24 hrs by immunoblotting analysis; format: cell-based; settings: G-361; procedure, shortened: as §4
[20] = test system: MCF7; assay: Cell cycle arrest in BrdU pulse-labelled human MCF7 cells assessed as accumulation at late G2/M phase at 8 to […] after 24 hrs by propidium iodide staining based flow cytometry; format: functional
[21] = test system: MCF7; assay: Cell cycle arrest in BrdU pulse-labelled human MCF7 cells assessed as accumulation at subG1 phase at 8 to […] after 24 hrs by propidium iodide staining based flow cytometry; format: functional
[22] = test system: MCF7; assay: Cell cycle arrest in BrdU pulse-labelled human MCF7 cells assessed as decrease in cells at S phase at 8 to […] after 24 hrs by propidium iodide staining based flow cytometry; format: functional
[23] = test system: MCF7; assay: Cell cycle arrest in BrdU pulse-labelled human MCF7 cells assessed as accumulation at late S phase at 8 to […] after 24 hrs by propidium iodide staining based flow cytometry; format: functional
[24] = target: Cyclin-dependent kinase 2 (Homo sapiens) (UniProt P24941); assay: Inhibition of CDK2 in human G361 cells assessed as reduction in phosphorylation of RNA polymerase 2 at C-terminus at 1.5 to 15 uM incubated for 24 hrs by immunoblotting analysis; format: cell-based; settings: G-361; procedure, shortened: as §4
[25] = target: Cyclin-dependent kinase 2 (Homo sapiens) (UniProt P24941); assay: Inhibition of CDK2 in human G361 cells assessed as reduction in phosphorylation of RNA polymerase 2 at C-terminus at 15 uM incubated for 0.5 to 24 hrs by immunoblotting analysis; format: cell-based; settings: G-361; procedure, shortened: as §4

Sequence of Cyclin-dependent kinase 5 (Q00535 whole entry): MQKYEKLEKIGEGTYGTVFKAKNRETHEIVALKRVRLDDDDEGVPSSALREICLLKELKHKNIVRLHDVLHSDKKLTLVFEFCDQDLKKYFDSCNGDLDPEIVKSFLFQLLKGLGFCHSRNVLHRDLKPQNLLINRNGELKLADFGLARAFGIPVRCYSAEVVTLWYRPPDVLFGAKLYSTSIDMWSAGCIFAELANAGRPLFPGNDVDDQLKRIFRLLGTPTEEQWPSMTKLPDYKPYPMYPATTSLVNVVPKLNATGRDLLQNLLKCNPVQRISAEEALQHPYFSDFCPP

| SMILES | IC50 [1] | IC50 [2] | IC50 [3] | IC50 [4] | IC50 [5] | IC50 [6] | further results |
| --- | --- | --- | --- | --- | --- | --- | --- |
| CC(C)c1n[nH]c2c(NCc3ccc(-c4ccccn4)cc3)nc(N3CCSCC3)nc12 | 61 nM | 940 nM | 873 nM | 530 nM | 589 nM |  |  |
| CC(C)c1n[nH]c2c(NCc3ccc(-c4ccccn4)cc3)nc(NCC(O)CO)nc12 (configuration not stated) | 12 nM | 87 nM | 72 nM | 59 nM | 47 nM | 21 nM |  |
| CSc1nc(NCc2ccc(-c3ccccn3)cc2)c2[nH]nc(C(C)C)c2n1 | 48 nM | 2800 nM | 1400 nM | 819 nM | 778 nM |  |  |
| CC(C)c1n[nH]c2c(NCc3ccc(-c4ccccn4)cc3)nc(N3CCCCC3CCO)nc12 (configuration not stated) | 24 nM | 142 nM | 204 nM | 133 nM | 165 nM | 37 nM |  |
| CC[C@H](CO)Nc1nc(NCc2ccccc2)c2ncn(C(C)C)c2n1 [SELICICLIB] |  | 14400 nM |  | 12200 nM |  |  |  |
| CC(C)c1n[nH]c2c(NCc3ccc(-c4ccccn4)cc3)nc(NCCN)nc12 | 18 nM | 227 nM | 230 nM | 62 nM | 63 nM | 8 nM |  |
| CC(C)c1n[nH]c2c(NCc3ccc(-c4ccccn4)cc3)nc(NCC(O)CN)nc12 (configuration not stated) | 51 nM | 781 nM | 1020 nM | 310 nM | 700 nM | 17 nM | Activity [7]: Active; Activity [8]: Dose-dependent effect; Activity [9]: Active; Activity [4]: Dose-dependent effect; Activity [10]: Active; Activity [11]: Active |
| CC(C)c1n[nH]c2c(NCc3ccc(-c4ccccn4)cc3)nc(N3CCOCC3)nc12 | 18 nM | 270 nM | 197 nM | 163 nM | 110 nM |  | Activity [12]: inactive; Activity [13]: Active; inhibition [14]: Active; Activity [15]: inactive; Activity [16]: Active |
| CC(C)c1n[nH]c2c(NCc3ccc(-c4ccccn4)cc3)nc(N[C@@H]3CCCC[C@H]3N)nc12 (relative stereo) | 46 nM | 427 nM | 477 nM | 295 nM | 175 nM | 44 nM |  |
| CC(C)c1n[nH]c2c(NCc3ccc(-c4ccccn4)cc3)nc(N3CCNCC3)nc12 | 50 nM | 88 nM | 64 nM | 21 nM | 17 nM |  |  |
| CC[C@H](CO)Nc1nc(NCc2ccccc2)c2[nH]nc(C(C)C)c2n1 |  |  |  |  |  |  | inhibition [17]: Active |
| CC(C)c1n[nH]c2c(NCc3ccc(-c4ccccn4)cc3)nc(S(C)(=O)=O)nc12 | 70 nM | 1140 nM | 793 nM | 460 nM | 640 nM |  |  |
| CC(C)c1n[nH]c2c(NCc3ccc(-c4ccccn4)cc3)nc(NCC(C)(C)O)nc12 | 9 nM | 85 nM | 48 nM | 24 nM | 29 nM |  | inhibition [18]: Active; Activity [12]: Active; Activity [13]: Active; Activity [15]: Active; inhibition [19]: Active; Activity [16]: Active |
| CCC(CO)Nc1nc(NCc2ccc(-c3ccccn3)cc2)c2[nH]nc(C(C)C)c2n1 (configuration not stated) | 54 nM | 110 nM | 67 nM | 53 nM |  |  | Activity [20]: Active; Activity [21]: Active; Activity [8]: Dose-dependent effect; Activity [4]: Dose-dependent effect; Activity [22]: Active; Activity [23]: Active |
| CC[C@H](CO)Nc1nc(NCc2ccc(-c3ccccn3)cc2)c2ncn(C(C)C)c2n1 |  | 350 nM | 503 nM | 160 nM | 175 nM |  |  |
| CC(C)c1n[nH]c2c(NCc3ccc(-c4ccccn4)cc3)nc(NCCO)nc12 | 31 nM | 27 nM | 39 nM | 51 nM | 38 nM | 49 nM |  |
| CC(C)c1n[nH]c2c(NCc3ccc(-c4ccccn4)cc3)nc(N3CCN(CCO)CC3)nc12 | 132 nM | 350 nM | 181 nM | 195 nM | 145 nM |  |  |
| CC(C)c1n[nH]c2c(NCc3ccc(-c4ccccn4)cc3)nc(NCCN(C)C)nc12 | 467 nM | 390 nM | 640 nM | 225 nM | 125 nM |  |  |
| CC(C)c1n[nH]c2c(NCc3ccc(-c4ccccn4)cc3)nc(N[C@H]3CC[C@H](N)CC3)nc12 | 96 nM | 720 nM | 745 nM | 474 nM | 593 nM |  | inhibition [24]: Active; Activity [12]: Active; Activity [13]: Active; Activity [15]: Active; inhibition [25]: Active; Activity [16]: Active |
| CC(C)c1n[nH]c2c(NCc3ccc(-c4ccccn4)cc3)nc(NCc3ccc(-c4ccccn4)cc3)nc12 | 1450 nM | 7320 nM | 3610 nM | 2380 nM | 2540 nM | 3600 nM |  |
